In data set [1] the target is Tyrosine-protein kinase BTK (Homo sapiens, UniProt Q06187). The experiment in a line: Inhibition of human recombinant BTK incubated for 5 mins by HTRF kinase assay. A general note: Time-resolved FRET reads energy transfer from a long-lived donor to a nearby acceptor.
For data set [2], the target named is T1, Tyrosine-protein kinase JAK3 (Homo sapiens, UniProt P52333).
T1 sequence (P52333 whole entry): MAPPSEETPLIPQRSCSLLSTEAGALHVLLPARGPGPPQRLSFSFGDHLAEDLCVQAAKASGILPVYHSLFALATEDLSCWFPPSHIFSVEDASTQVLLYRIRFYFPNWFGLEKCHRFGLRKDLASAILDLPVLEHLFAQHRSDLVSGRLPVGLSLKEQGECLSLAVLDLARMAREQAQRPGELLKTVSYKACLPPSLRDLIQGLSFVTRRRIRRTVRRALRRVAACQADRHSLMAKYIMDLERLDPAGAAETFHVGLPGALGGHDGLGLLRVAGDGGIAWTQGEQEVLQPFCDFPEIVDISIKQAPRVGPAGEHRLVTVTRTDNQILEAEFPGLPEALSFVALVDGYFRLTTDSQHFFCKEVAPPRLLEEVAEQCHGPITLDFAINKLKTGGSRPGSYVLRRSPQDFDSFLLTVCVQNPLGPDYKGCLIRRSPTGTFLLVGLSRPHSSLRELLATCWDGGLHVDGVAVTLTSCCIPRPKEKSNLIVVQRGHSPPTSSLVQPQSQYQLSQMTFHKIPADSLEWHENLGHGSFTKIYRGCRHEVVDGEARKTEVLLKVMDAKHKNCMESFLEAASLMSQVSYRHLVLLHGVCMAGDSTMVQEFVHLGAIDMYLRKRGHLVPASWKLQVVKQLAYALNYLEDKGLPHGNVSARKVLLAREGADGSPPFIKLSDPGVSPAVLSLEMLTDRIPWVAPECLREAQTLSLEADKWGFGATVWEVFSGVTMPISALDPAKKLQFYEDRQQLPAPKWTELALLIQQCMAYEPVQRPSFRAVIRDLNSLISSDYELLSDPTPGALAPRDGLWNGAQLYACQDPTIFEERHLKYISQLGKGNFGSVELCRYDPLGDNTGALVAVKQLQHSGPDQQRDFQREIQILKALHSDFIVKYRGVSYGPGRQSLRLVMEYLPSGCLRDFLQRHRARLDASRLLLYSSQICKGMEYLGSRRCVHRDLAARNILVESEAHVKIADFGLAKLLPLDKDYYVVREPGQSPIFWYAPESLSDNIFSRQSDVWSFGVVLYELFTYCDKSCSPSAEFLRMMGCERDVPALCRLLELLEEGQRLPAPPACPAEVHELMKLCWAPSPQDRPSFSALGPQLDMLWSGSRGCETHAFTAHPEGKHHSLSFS
As to the kind of experiment: Inhibition of JAK3 (unknown origin) using poly (Glu-Tyr, 4:1) substrate incubated for 60 mins by ELISA method. An outline of the steps:
(§1)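 ELISA on wells precoated overnight at 37 °C with 0.2 mg/mL poly(Glu-Tyr, 4:1). Kinase and 0.01 mmol/L ATP in reaction medium, plus inhibitor at various concentrations in 1% DMSO, were reacted for 60 min at 37 °C. Anti-phosphotyrosine antibody and HRP anti-mouse IgG followed, with TMB read-out stopped by 2 M H2SO4 and OD at 450 nm. IC50 came from regression of concentration/inhibition data.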
(In an ELISA, binding on a coated surface is turned into a signal by an enzyme label.)

Data set [3] addresses Vascular endothelial growth factor receptor 2 (Homo sapiens, UniProt P35968). As to the kind of experiment: Inhibition of KDR (unknown origin) using poly (Glu-Tyr, 4:1) substrate incubated for 60 mins by ELISA method. In outline:
as §1

The target in data set [4] is Hepatocyte growth factor receptor (Homo sapiens, UniProt P08581). As to the kind of experiment: Inhibition of c-MET (unknown origin) using poly (Glu-Tyr, 4:1) substrate incubated for 60 mins by ELISA method. In outline:
as §1

Data set [5] concerns the target Tyrosine-protein kinase JAK2 (Homo sapiens, UniProt O60674). As to the kind of experiment: Inhibition of JAK2 (unknown origin) using poly (Glu-Tyr, 4:1) substrate incubated for 60 mins by ELISA method. An outline of the steps: as §1
Data set [6] can be described thus: Cmax in Sprague-Dawley rat at 2.5 mg/kg, iv by LC-MS/MS method. The note with it: in vivo. Details: dose 2.5 mg/kg, route intravenous. The class given is ADME, organism-based. In outline:
(§2)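 Male SD rats, 3 per route (180-240 g), dosed 2.5 mg/kg iv or 10 mg/kg po at 5 mL/kg. Blood was sampled from 2 min to 24 h, centrifuged at 4000 rpm for 5 min at 4 °C and protein-precipitated. Plasma was quantified by LC/MS/MS in SRM mode with an internal standard. PK parameters came from noncompartmental analysis.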

Data set [7] can be described thus: AUC (0 to t) in Sprague-Dawley rat at 2.5 mg/kg, iv by LC-MS/MS method. The note with it: in vivo. The format is ADME, organism-based. In outline:
as §2

Data set [8] can be described thus: Apparent volume of distribution in Sprague-Dawley rat at 2.5 mg/kg, iv by LC-MS/MS method. The format is ADME, organism-based. The note with it: in vivo, read-out: Vz. An outline of the steps: as §2
Data set [9] is described as follows: Clearance in Sprague-Dawley rat at 2.5 mg/kg, iv by LC-MS/MS method. The class given is ADME, organism-based. The note with it: in vivo. An outline of the steps: as §2
A short description of data set [10]: Mean residence time in Sprague-Dawley rat at 2.5 mg/kg, iv by LC-MS/MS method. The class given is ADME, organism-based. The note with it: in vivo. In outline:
as §2

A short description of data set [11]: Half life in Sprague-Dawley rat at 2.5 mg/kg, iv by LC-MS/MS method. The class given is ADME, organism-based. The note with it: in vivo. In outline:
as §2

Data set [12] in a line: Tmax in Sprague-Dawley rat at 2.5 mg/kg, iv by LC-MS/MS method. The note with it: in vivo. The class given is ADME, organism-based. In outline:
as §2

A short description of data set [13]: Cmax in Sprague-Dawley rat at 10 mg/kg, po by LC-MS/MS method. The note with it: in vivo. Details: dose 10 mg/kg, route oral. The class given is ADME, organism-based. In outline:
as §2

Data set [14] is described as follows: AUC (0 to t) in Sprague-Dawley rat at 10 mg/kg, po by LC-MS/MS method. The class given is ADME, organism-based. The note with it: in vivo. In outline:
as §2

Data set [15] concerns Rattus norvegicus. The experiment in a line: Apparent volume of distribution in Sprague-Dawley rat at 10 mg/kg, po by LC-MS/MS method. The class given is ADME, organism-based. The note with it: in vivo. In outline: as §2
Data set [16] is described as follows: Clearance in Sprague-Dawley rat at 10 mg/kg, po by LC-MS/MS method. The class given is ADME, organism-based. The note with it: in vivo. An outline of the steps: as §2
The nature of data set [17]: Mean residence time in Sprague-Dawley rat at 10 mg/kg, po by LC-MS/MS method. The note with it: in vivo. The class given is ADME, organism-based. An outline of the steps: as §2
Data set [18] can be described thus: Half life in Sprague-Dawley rat at 10 mg/kg, po by LC-MS/MS method. The format is ADME, organism-based. The note with it: in vivo. An outline of the steps:
as §2

A short description of data set [19]: Tmax in Sprague-Dawley rat at 10 mg/kg, po by LC-MS/MS method. The class given is ADME, organism-based. The note with it: in vivo. An outline of the steps:
as §2

Data set [20] in a line: Oral bioavailability in Sprague-Dawley rat at 10 mg/kg by LC-MS/MS method. The class given is ADME, organism-based. The note with it: in vivo. In outline: as §2

Here are results for 21 compounds from ChEMBL document CHEMBL3603780, “Discovery of thieno[3,2-c]pyridin-4-amines as novel Bruton's tyrosine kinase (BTK) inhibitors” (Bioorg Med Chem, 2015).

In general, IC50 refers to the concentration that gives 50% inhibition. For orientation: Cmax means the peak of the concentration-time curve. The AUC(0-t) is the area under the concentration-time curve up to a stated or last time point. The clearance is a measure of how efficiently the substance is removed, as volume per time. Low values mean inefficient removal, high ones efficient removal. In general, MRT refers to the average time that molecules of a dose stay in the body. Usually half-life stands for the time needed for the level to fall by half in the phase considered. Read a low half-life as rapid decline. By Tmax is commonly meant the time at which the peak concentration occurs. What is called CL/F is clearance divided by bioavailability, as obtained after extravascular dosing. A word on the bioavailability: it is dose-corrected exposure relative to a reference, in per cent. The low end stands for poor availability, the high end for good availability.

Tyrosine-protein kinase BTK, sequence (Q06187 whole entry): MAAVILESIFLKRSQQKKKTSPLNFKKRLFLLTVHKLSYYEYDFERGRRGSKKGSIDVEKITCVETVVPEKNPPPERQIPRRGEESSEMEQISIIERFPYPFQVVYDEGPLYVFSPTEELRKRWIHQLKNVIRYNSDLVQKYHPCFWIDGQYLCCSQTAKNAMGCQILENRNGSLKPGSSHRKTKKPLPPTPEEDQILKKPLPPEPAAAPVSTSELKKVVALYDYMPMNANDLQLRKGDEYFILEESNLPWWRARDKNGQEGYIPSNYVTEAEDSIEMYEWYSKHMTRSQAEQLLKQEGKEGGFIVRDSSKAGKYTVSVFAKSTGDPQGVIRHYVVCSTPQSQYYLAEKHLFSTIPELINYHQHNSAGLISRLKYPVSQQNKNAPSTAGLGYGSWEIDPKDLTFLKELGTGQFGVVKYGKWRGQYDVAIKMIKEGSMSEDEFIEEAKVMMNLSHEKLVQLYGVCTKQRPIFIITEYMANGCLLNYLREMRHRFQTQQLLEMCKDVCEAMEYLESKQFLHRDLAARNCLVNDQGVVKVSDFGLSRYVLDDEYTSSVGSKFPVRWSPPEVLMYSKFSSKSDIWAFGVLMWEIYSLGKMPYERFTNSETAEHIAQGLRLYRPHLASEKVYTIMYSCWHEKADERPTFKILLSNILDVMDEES
Hepatocyte growth factor receptor, sequence (P08581 whole entry): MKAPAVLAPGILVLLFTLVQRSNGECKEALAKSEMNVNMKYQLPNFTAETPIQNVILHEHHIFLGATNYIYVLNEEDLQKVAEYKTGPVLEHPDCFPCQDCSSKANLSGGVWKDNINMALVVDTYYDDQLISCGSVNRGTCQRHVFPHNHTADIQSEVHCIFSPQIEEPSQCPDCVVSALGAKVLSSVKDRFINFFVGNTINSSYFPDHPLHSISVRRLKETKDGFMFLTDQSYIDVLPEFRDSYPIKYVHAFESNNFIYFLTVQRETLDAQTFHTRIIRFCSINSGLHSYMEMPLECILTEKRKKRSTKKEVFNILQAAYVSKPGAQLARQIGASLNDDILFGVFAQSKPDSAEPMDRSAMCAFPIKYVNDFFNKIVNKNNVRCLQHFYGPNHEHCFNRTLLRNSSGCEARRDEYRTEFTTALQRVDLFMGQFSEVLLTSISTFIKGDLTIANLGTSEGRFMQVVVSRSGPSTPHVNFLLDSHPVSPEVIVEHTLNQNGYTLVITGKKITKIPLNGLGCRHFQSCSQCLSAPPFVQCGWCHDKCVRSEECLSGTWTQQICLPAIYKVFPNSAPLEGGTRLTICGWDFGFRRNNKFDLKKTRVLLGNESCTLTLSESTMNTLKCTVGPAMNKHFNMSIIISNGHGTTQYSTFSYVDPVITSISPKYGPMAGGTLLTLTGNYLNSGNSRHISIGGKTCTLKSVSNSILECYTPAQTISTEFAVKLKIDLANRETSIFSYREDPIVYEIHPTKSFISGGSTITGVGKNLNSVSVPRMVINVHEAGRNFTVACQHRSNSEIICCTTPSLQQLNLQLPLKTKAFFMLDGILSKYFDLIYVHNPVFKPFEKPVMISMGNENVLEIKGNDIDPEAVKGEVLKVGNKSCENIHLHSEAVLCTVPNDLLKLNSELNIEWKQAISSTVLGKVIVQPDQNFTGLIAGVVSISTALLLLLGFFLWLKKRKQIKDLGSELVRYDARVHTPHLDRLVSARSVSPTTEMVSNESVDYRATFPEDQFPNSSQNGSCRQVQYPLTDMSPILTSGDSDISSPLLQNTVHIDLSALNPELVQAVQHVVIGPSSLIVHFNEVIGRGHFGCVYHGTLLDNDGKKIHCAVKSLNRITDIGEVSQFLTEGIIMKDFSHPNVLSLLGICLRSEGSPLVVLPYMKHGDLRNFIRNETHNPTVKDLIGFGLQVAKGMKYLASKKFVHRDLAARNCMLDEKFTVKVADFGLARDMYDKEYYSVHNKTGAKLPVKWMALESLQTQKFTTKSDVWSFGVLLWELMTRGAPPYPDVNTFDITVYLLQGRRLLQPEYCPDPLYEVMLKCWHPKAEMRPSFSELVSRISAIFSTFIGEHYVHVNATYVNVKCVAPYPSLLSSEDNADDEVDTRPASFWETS
Tyrosine-protein kinase JAK2, sequence (O60674 whole entry): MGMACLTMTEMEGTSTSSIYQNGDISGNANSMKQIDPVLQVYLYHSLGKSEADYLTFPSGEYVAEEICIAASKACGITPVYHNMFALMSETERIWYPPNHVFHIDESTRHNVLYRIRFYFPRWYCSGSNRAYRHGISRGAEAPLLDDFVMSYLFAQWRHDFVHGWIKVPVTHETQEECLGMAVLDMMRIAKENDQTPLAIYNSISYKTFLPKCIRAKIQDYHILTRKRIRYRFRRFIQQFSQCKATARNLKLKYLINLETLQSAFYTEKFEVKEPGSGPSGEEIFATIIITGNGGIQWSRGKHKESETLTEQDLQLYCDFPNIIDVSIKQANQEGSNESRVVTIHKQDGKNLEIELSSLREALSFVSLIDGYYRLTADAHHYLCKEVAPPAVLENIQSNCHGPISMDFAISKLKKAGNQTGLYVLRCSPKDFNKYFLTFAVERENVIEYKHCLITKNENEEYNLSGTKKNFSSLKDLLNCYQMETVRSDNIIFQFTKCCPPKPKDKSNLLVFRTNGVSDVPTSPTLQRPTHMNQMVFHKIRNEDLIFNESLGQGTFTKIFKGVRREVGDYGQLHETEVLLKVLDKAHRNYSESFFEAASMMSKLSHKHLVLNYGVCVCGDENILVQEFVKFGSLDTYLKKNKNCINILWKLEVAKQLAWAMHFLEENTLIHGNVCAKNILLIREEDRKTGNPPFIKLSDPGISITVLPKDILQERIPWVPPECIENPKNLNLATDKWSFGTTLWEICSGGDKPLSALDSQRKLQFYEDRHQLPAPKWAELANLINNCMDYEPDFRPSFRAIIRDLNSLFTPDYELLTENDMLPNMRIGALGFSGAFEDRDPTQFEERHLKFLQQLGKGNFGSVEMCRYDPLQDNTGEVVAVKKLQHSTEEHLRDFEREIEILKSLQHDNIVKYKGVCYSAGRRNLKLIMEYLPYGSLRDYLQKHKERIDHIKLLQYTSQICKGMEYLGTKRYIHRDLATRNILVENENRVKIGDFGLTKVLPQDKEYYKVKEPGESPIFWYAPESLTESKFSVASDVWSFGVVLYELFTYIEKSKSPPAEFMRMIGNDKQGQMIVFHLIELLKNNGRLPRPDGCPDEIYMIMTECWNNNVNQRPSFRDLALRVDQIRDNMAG
Vascular endothelial growth factor receptor 2, sequence (P35968 whole entry): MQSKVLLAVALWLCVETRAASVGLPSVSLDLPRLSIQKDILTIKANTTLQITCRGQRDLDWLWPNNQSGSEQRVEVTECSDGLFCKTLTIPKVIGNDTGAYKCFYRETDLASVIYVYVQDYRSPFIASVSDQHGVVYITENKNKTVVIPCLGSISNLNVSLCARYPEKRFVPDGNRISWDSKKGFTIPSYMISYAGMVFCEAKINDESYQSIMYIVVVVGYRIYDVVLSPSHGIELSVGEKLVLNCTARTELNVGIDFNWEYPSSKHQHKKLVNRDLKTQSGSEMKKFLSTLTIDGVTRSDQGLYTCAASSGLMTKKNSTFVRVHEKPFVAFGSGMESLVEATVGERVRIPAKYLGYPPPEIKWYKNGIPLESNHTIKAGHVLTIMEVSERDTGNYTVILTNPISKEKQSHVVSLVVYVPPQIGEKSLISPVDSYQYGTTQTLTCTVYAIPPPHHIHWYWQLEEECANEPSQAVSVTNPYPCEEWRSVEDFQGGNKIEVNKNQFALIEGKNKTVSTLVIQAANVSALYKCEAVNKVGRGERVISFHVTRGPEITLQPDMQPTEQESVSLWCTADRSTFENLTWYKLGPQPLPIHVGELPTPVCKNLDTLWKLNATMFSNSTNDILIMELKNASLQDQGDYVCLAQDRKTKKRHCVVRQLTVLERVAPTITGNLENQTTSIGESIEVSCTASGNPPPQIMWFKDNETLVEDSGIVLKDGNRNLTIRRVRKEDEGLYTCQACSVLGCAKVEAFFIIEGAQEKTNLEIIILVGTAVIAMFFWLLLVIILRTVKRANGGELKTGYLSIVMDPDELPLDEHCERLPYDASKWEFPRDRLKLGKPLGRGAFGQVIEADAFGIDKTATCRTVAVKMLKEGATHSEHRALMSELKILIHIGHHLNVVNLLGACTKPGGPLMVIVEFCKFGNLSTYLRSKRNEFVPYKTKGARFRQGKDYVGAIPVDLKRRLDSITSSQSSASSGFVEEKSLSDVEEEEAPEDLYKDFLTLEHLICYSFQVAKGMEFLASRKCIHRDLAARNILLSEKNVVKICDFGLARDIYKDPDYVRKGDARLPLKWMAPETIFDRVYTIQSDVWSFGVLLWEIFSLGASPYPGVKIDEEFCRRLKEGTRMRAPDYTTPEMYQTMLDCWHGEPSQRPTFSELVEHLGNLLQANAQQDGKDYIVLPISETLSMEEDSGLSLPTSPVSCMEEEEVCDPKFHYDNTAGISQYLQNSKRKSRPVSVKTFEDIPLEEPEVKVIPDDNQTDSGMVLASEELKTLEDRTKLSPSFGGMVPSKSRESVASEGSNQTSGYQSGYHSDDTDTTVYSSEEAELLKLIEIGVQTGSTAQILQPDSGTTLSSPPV

On to `COc1ccc2cc(-c3cnc(N)c4c(-c5ccc(Oc6ccccc6)cc5)csc34)ccc2c1`, for which, in [1], the IC50 is > 10000 nM.

Turning to `Nc1ncc(-c2ccco2)c2scc(-c3ccc(Oc4ccccc4)cc3)c12`, in data set [1], the IC50 amounted to 767 nM.

For `Nc1ncc(C2CC2)c2scc(-c3ccc(Oc4ccccc4)cc3)c12`, in [1], the IC50 is > 10000 nM.

For `Nc1ncc(-c2ccccc2)c2scc(-c3ccc(Oc4ccccc4)cc3)c12`, in data set [1], the IC50 is > 10000 nM.

In the case of `Nc1ncc(-c2ccncc2)c2scc(-c3ccc(Oc4ccccc4)cc3)c12`, in [1], the IC50 turned out to be 1950 nM.

For the compound `Nc1ncc(-c2ccc(N3CCOCC3)cc2)c2scc(-c3ccc(Oc4ccccc4)cc3)c12`, the IC50 in data set [1] worked out at 2300 nM.

On to `Nc1ncc(-c2ccc(Oc3ccccc3)cc2)c2scc(-c3ccc(Oc4ccccc4)cc3)c12`, for which the IC50 in [1] was > 10000 nM.

For the compound `CCCCc1cnc(N)c2c(-c3ccc(Oc4ccccc4)cc3)csc12`, the IC50 in [1] was > 10000 nM.

As for `Nc1ncc(-c2cn[nH]c2)c2scc(-c3ccc(Oc4ccccc4)cc3)c12`, the IC50 in data set [1] was 1050 nM.

In the case of `Cn1cc(-c2cnc(N)c3c(-c4ccc(Oc5ccccc5)cc4)csc23)cn1`, the IC50 in data set [1] is 107 nM; in data set [2] it was > 10000 nM; in [3] it was 343 nM; in data set [4] it was > 10000 nM; in data set [5] it was > 10000 nM.

As for `CCn1cc(-c2cnc(N)c3c(-c4ccc(Oc5ccccc5)cc4)csc23)cn1`, the IC50 in data set [1] was 176 nM.

Regarding `CCCCn1cc(-c2cnc(N)c3c(-c4ccc(Oc5ccccc5)cc4)csc23)cn1`, the IC50 in [1] was 387 nM.

As to `Nc1ncc(-c2cnn(Cc3ccccc3)c2)c2scc(-c3ccc(Oc4ccccc4)cc3)c12`, the IC50 in data set [1] came out at 699 nM.

Regarding `COCCCn1cc(-c2cnc(N)c3c(-c4ccc(Oc5ccccc5)cc4)csc23)cn1`, in data set [1], the IC50 came to 280 nM.

As to `CNC(=O)Cn1cc(-c2cnc(N)c3c(-c4ccc(Oc5ccccc5)cc4)csc23)cn1`, the IC50 was 12.8 nM in data set [1]; > 10000 nM in [2]; 284 nM in data set [3]; > 10000 nM in data set [4]; > 10000 nM in [5]. Further, the results for the Cmax in data set [6] and in data set [13] were 2550 ng/mL and 856 ng/mL, respectively. The AUC(0-t) in [7] stood at 1460 ng·h/mL; in [14], 1370 ng·h/mL. Besides, the Vd in data set [8] was found to be 0.9 L/kg. The compound further had a clearance in data set [9] of 28.6 mL/min/kg. In addition, the MRT in data set [10] is 25.8 min; in [17], 88.8 min. In addition, the half-life in data set [11] was 21.6 min; in data set [18], 60.6 min. Moreover, the Tmax in [12] stood at 6.6 min; in [19], 40.2 min. Besides, in data set [15], the Vz was found to be 13.3206 L/kg. This compound also showed a CL/F in [16] of 145 mL/min/kg. For the same compound, the bioavailability in [20] is 23.4%.

Turning to `CN(C)S(=O)(=O)n1cc(-c2cnc(N)c3c(-c4ccc(Oc5ccccc5)cc4)csc23)cn1`, the IC50 in [1] came out at 528 nM.

Regarding `CC(=O)n1cc(-c2cnc(N)c3c(-c4ccc(Oc5ccccc5)cc4)csc23)cn1`, the IC50 in data set [1] was 454 nM.

With `CNC(=O)Cn1cc(-c2cnc(N)c3c(-c4cccc(C(=O)Nc5ccccc5)c4)csc23)cn1`, the IC50 in data set [1] amounted to 291 nM.

`CNC(=O)Cn1cc(-c2cnc(N)c3c(-c4ccc(C(=O)Nc5ccccc5)cc4)csc23)cn1`: the IC50 in data set [1] came out at 137 nM.

Regarding `Cn1cc(-c2cnc(N)c3c(-c4ccc(NC(=O)c5cccc(Cl)c5)cc4)csc23)cn1`, in data set [1], the half-inhibitory concentration (IC50) was 421 nM.

`CNC(=O)Cn1cc(-c2cnc(N)c3c(-c4ccc(NC(=O)c5cccc(Cl)c5)cc4)csc23)cn1`: the IC50 in data set [1] turned out to be 409 nM.
